Test results from ChEMBL document CHEMBL1154145, “Inhibitory effect of macabarterin, a polyoxygenated ellagitannin from Macaranga barteri, on human neutrophil respiratory burst activity” (J Nat Prod, 2008).
≈ marks a conversion by molar mass, not a printed value.

Experiments:
[1] = Antiinflammatory activity in human neutrophils assessed as respiratory burst inhibition at 1000 ug/ml by WST-1 assay; type: functional; settings: Neutrophil
Method in brief: (§1)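 Neutrophils came from heparinized blood of healthy volunteers, diluted with modified Hank's solution (MHS, pH 7.4), left 20 min at RT, then Ficoll-separated (>97% trypan-blue viable). 1.0 × 10^4 cells/mL in MHS with 250 µM WST-1 and compound were equilibrated at 37 °C. Opsonized zymosan A (15 mg/mL, pooled human serum) was added to start the reaction. A450 was read. Inhibition was calculated against a DMSO blank from five replicates.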

[2] = Antiinflammatory activity in human neutrophils assessed inhibition of superoxide anions production; type: functional, cell-based; settings: Neutrophil; method in brief: as §1

| IC50 [2] | SMILES | inhibition at 1000 µg/mL [1] |
| --- | --- | --- |
|  | COc1c(O)cc2c(=O)oc3c(O)c(O)cc4c(=O)oc1c2c34 | 13.7% |
|  | COc1c(O[C@@H]2OC[C@@H](O)[C@H](O)[C@H]2O)cc2c(=O)oc3c(O)c(O)cc4c(=O)oc1c2c34 | 29.1% |
| 279 µg/mL (≈ 1550 µM) | CC(=O)Oc1ccccc1C(=O)O [ASPIRIN] | 70.5% |
|  | O=c1oc2c(O)c(O)cc3c(=O)oc4c(O)c(O)cc1c4c23 [ELLAGIC ACID] | 27.1% |
|  | O=C(O)c1cc(O)c(O)c(O)c1 [GALLIC ACID] | 42.9% |
| 758 µg/mL (≈ 2120 µM) | COc1ccc2c(c1)c(CC(=O)O)c(C)n2C(=O)c1ccc(Cl)cc1 [INDOMETHACIN] | 58.8% |
| 821 µg/mL (≈ 746 µM) | O=C(O[C@@H]1O[C@@H]2COC(=O)c3cc(O)c(O)c(O)c3-c3c(cc(O)c(O)c3O)C(=O)O[C@@H]3[C@H]1OC(=O)c1cc(O)c(O)c4c1C1C5(C[C@]6(O)OC[C@@H](O)[C@@H]6C[C@@H]5C(O)(O)C(O)(O)[C@]1(O)O4)C(=O)O[C@@H]32)c1cc(O)c(O)c(O)c1 (stereo partly specified) [MACABARTERIN] | 73.2% |
|  | COc1cc2ccc(=O)oc2cc1O [SCOPOLETIN] | 31.2% |
